Screens: PubChem, The Scripps Research Institute Molecular Screening Center
Shown are actives, neighbours in structure and some others; about 4.5% of the full set was active somewhere.
GPR7 antag: antagonists of human GPR7 (neuropeptides B/W receptor 1); P48145; GPR7-expressing cells, fluorescence antagonist assay; inhibition, % at 4.4 µM; actives 1.1% (n = 290,000); AID 1861; in the data active = inhibition above about 16%, passing the limit was not always enough;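 also: cells stimulated with the agonist NPW; 0% = agonist with vehicle and 100% = vehicle without agonist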
OX1R antag-1: human HCRTR1 antagonism; actives 0.43% (n = 330,000); O43613; CHO/OX1R cells, Fluo-8 calcium fluorescence, orexin A; inhibition, % at 5 µM; AID 434989;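 active = inhibition above its plate's threshold, mean inhibition of all tested compounds on the plate plus 3 SD, cut at about 37% in these data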;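 also: 0% = orexin A challenge wells and 100% = SB-334867-A antagonist wells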
Target sequence (O43613 whole entry, looked up): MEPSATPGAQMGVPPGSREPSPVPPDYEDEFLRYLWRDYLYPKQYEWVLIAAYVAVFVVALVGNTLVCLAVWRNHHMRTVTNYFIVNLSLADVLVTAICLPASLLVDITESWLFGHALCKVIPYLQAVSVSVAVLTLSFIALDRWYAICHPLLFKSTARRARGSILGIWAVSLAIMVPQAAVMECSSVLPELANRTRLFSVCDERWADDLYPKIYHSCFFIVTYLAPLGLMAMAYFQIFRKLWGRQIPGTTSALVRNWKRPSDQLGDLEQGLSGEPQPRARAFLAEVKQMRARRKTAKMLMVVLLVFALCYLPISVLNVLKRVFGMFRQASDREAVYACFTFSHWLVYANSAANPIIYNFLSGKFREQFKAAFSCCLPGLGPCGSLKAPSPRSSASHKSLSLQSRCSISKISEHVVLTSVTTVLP
TAAR1 antagonist: human TAAR1 antagonism. CHO RD-HGA16 TAAR1, Fluo-8 calcium fluorescence, antagonist. inhibition, % at 3 µM. actives 1.5% (n = 360,000). AID 624466;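 active = inhibition above a per-plate cutoff, the mean inhibition of test compounds on that plate plus 3 SD, cut at about 49% in these data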;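 also: 0% = DMSO plus EC80 beta-PEA response and 100% = DMSO alone without agonist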
Target sequence (Q96RJ0 whole entry, looked up): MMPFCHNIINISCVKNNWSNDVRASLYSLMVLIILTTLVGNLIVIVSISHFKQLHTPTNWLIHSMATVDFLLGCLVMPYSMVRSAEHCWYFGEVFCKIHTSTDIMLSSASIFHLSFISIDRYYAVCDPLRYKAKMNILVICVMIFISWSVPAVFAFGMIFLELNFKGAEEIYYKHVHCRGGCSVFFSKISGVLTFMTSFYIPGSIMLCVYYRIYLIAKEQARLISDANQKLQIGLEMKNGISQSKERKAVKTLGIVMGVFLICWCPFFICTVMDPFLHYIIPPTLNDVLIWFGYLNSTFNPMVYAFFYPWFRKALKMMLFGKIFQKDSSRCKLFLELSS
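test system = CHO RD-HGA16 cells bearing hTAAR1 | replication = singlicate | controls = DMSO-only wells and EC80 β-PEA-stimulated wells | reagent = EC80 β-phenethylamine stimulus | read-out basis = percent inhibition of PEA-evoked calcium signal, max/basal emission ratio | schedule = seeding 17-24 h prior, 75-min 37 °C, 30-min RT dye loading | signal = kinetic Fluo-8 calcium fluorescence measurement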
CHO parental Ca: counter-screen: ATP calcium response change in parental CHO cells; parental CHO-K1, ATP-induced calcium, Fluo-8 fluorescence; inhibition, % at 5.6 µM; actives 0.63% (n = 330,000); AID 463079;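 active = inhibition above that plate's mean sample inhibition plus 3 SD, cut at about 26% in these data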;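 also: 0% = ATP-challenged DMSO wells and 100% = DMSO wells without ATP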
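Test system: untransfected parental CHO cell line; also added: ATP stimulus; dosing: 5.6 µM, single dose; signal: calcium-sensitive Fluo-8 fluorescence; measure: percent inhibition of ATP-evoked calcium rise, normalized to controls; benchmarks: low control ATP plus DMSO, high control DMSO only; replication: one well per compound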
OX1R antag-2: antagonists of human orexin 1 receptor (OX1R); O43613; OX1R-expressing cells, FRET antagonist read-out; inhibition, % at 6.6 µM; actives 1.8% (n = 330,000); AID 485270; in the data active = inhibition mostly above about 38%, no sharp cut-off; inactive = mostly below about 40%;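 also: 0% = agonist challenge alone and 100% = reference antagonist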
TAAR1 ag: human TAAR1 agonism. Q96RJ0. actives 0.99% (n = 360,000). activation, % at 3 µM. CHO RD-HGA16 TAAR1, Fluo-8 calcium fluorescence; vehicle wells 0%, saturating PEA agonist 100%;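 active = activation above the mean activation of all test compounds in the run plus 3 SD, cut at about 38% in these data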
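test system = CHO RD-HGA16 cells carrying human TAAR1 plus Gα16 | schedule = 17-24 h seeding, 75 min 37 °C dye, 30 min RT | compound dosing = 3 µM single concentration | control set = DMSO and PEA EC100 | replicates = n 1 | signal = Fluo-8 fluorescence, 5 s baseline then 140 s kinetic read | measure = percent activation vs PEA EC100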
OX1R Ca confirm: OX1R (human) antagonism, confirmed; shares compounds with OX1R antag-1; CHO/OX1R cells, orexin A calcium Fluo-8 fluorescence; inhibition, % at 5 µM; actives 38% (n = 1,100); in the data active = inhibition above about 29%;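 also: 0% = agonist challenge alone and 100% = reference antagonist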
CHO Ca triplic: counter-screen: parental CHO calcium response change, triplicate; inhibition, % at 5.6 µM; AID 492965; shares compounds with OX1R antag-1; parental CHO-K1, ATP-induced calcium, Fluo-8 fluorescence; actives 9.3% (n = 1,100);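 active = inhibition above a per-plate limit, the mean inhibition of that plate's test compounds plus 3 SD, cut at about 25% in these data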;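 also: 0% = ATP challenge with DMSO and 100% = DMSO without ATP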
OX1R HTRF conf: confirmation of human orexin 1 receptor antagonists, HTRF format | shares compounds with OX1R antag-2 | OX1R-expressing cells, HTRF antagonist assay | inhibition, % at 6.6 µM | actives 49% (n = 1,800); in the data active = inhibition above about 55%;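 also: CHO cells expressing OX1R stimulated with orexin A at about EC80; 0% = agonist challenge alone and 100% = reference antagonist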
CHO-K1 HTRF cnt: counter-screen for OX1R antagonists: effect in parental CHO-K1 cells; shares compounds with OX1R antag-2; HTRF counterscreen; inhibition, % at 6.6 µM; actives 48% (n = 1,800); in the data active = inhibition above about 17%;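 also: 0% = agonist challenge with vehicle and 100% = vehicle alone without agonist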
* hit, by the source's call; nt = no result given.

SMILES	GPR7 antag	OX1R antag-1	TAAR1 antagonist	CHO parental Ca	OX1R antag-2	TAAR1 ag	OX1R Ca confirm	CHO Ca triplic	OX1R HTRF conf	CHO-K1 HTRF cnt
COc1cccc(CN(Cc2ccco2)S(=O)(=O)c2ccc(S(=O)(=O)NCc3ccccc3)cc2)c1OC	-10	70*	28	-2	60*	16	40*	-4	84*	-13
N#C/C(=N\Nc1cccc([N+](=O)[O-])c1)C(=O)c1ccc(Br)cc1	-9	42*	33	26	94*	3	21	50*	39	19*
O=C(Nc1cccc(Cl)c1)c1ccc(F)c(S(=O)(=O)NCc2cccs2)c1	8	63*	10	-17	85*	18	31*	-5	78*	1
O=C(Nc1cccc(S(=O)(=O)NCc2ccco2)c1)c1cc(-c2ccc(F)cc2)nc2ccccc12	-2	56*	57*	12	65*	11	29*	-12	49	6
NC(=NCc1ccccc1)c1cccc([N+](=O)[O-])c1	-10	-14	9	-12	31	-1	nt	nt	nt	nt
CCOc1ccccc1NC(=O)C1CCCN1S(=O)(=O)c1ccccc1C(F)(F)F (stereo not drawn)	nt	76*	-2	-21	79*	-1	39*	-16	85*	-4
CCCCCCn1c(=O)n2n(c1=O)[C@@H]1CN(S(=O)(=O)c3ccc(C)cc3)C[C@]1(O)[C@@H](OC(=O)NCc1ccccc1)C2	nt	nt	0	nt	nt	0	nt	nt	nt	nt
CN(C)c1ccc(NC(=S)c2ccc3ccccc3n2)cc1	10	58*	-10	0	93*	-2	29	14	85*	9
Cc1c(C(=O)NC2CCCCC2)oc2ccc(F)cc12	19	-17	-8	-17	11	5	nt	nt	nt	nt
COc1ccc(OC)c(CCNC(=O)Cn2ccc3cc(S(=O)(=O)N4CCCC4)ccc32)c1	-14	26	-10	-6	54*	3	22	-5	63*	3
COc1cccc(/C=C2/Oc3ccccc3N(CC(=O)NCC3CCCO3)C2=O)c1 (stereo not drawn)	-14	75*	nt	-13	109*	nt	94*	-12	94*	13
CC1CCCC(C)N1C(=O)CSc1ncccn1 (stereo not drawn)	-12	-2	-15	-1	2	2	nt	nt	nt	nt
Cc1nn(-c2ccccc2)c(C)c1/C=N/NC(=O)c1cc(-c2ccccc2)n[nH]1	9	87*	39	-23	98*	15	64*	-5	81*	-19
Cc1ccc(S(=O)(=O)N2C[C@H]3n4c(=O)ccc(=O)n4C[C@H](OC(=O)NCC4CCCCC4)[C@@]3(O)C2)cc1	nt	nt	-15	nt	nt	1	nt	nt	nt	nt
O=C(O)CCn1c(SCCOc2ccccc2)nc2ccccc21	7	58*	-5	-8	87*	3	32*	0	75*	9
Cn1c(=O)c(C(=O)COC(=O)c2cc(-c3ccco3)nc3ccccc23)c(N)n(CC2CC2)c1=O	-4	37	nt	8	69*	nt	26	-4	64*	3
Cc1ccccc1NS(=O)(=O)c1cc2c3c(c1)C(C)C(=O)N3CCC2 (stereo not drawn)	-1	-16	-13	-13	3	0	nt	nt	nt	nt
COc1cc2cc(C(=O)N/N=C/c3ccc(F)cc3)[nH]c2cc1OC	-16	29	9	-7	67*	1	15	3	73*	9
COCCCNC(=O)C[C@H]1C[C@@]2(C(=O)OC)C(=C[C@H](C3CCCC3)O[C@@H]2C)N(Cc2ccccc2)C1=O	nt	nt	-30	nt	nt	0	nt	nt	nt	nt
c1ccc(Nc2ncnc3sc4c(c23)CCC4)cc1	-6	-21	-13	-15	7	23	nt	nt	nt	nt
Cc1cccc(NC(=O)c2ccc(F)c(S(=O)(=O)NCc3ccco3)c2)c1	6	58*	-25	-21	86*	-1	44*	-15	75*	3
CC(O)(c1cccnc1)c1nc(-c2cccc(C(F)(F)F)c2)cs1 (stereo not drawn)	nt	nt	-20	nt	nt	3	nt	nt	nt	nt
Oc1ccccc1-c1nc(NCC2CCCO2)c2ccccc2n1 (stereo not drawn)	9	63*	37	-21	97*	5	44*	-7	88*	16
COc1ccc(-c2nc3cc([N+](=O)[O-])ccc3o2)cc1	3	5	-18	-11	4	1	nt	nt	nt	nt
CC(=O)Nc1ccc(S(=O)(=O)NCC(=O)OCC(=O)NCCc2ccccc2)cc1	nt	nt	-2	nt	nt	4	nt	nt	nt	nt
SMILES	GPR7 antag	OX1R antag-1	TAAR1 antagonist	CHO parental Ca	OX1R antag-2	TAAR1 ag	OX1R Ca confirm	CHO Ca triplic	OX1R HTRF conf	CHO-K1 HTRF cnt
Cc1ccc(N(C)S(=O)(=O)c2cccc(C(=O)NCC(c3cccs3)N3CCOCC3)c2)cc1 (stereo not drawn)	nt	47*	6	-31	78*	0	38*	-17	94*	3
CCCC(C(=O)Nc1ccc(S(=O)(=O)Nc2nccs2)cc1)c1ccccc1 (stereo not drawn)	nt	nt	-2	nt	nt	3	nt	nt	nt	nt
COCCNC(=O)c1ccccc1NC(=O)COc1ccccc1	-4	-15	8	-12	14	8	nt	nt	nt	nt
COc1ccc(CCNC(=O)COc2ccc(-c3ccccc3)cc2)cc1OC	-3	30	-12	-16	75*	-1	38*	39*	82*	6
CCOC(=O)c1[nH]c2ccccc2c1NC(=O)c1ccc(Br)o1	1	101*	35	-13	99*	7	34*	-3	90*	9
O=C(Nc1ccc(OCC(F)(F)C(F)F)c(C(F)(F)F)c1)c1ccccc1	-2	-7	35	5	20	5	nt	nt	nt	nt
CN(CCc1ccccc1)C(c1cc2ccccc2o1)c1nnnn1C(C)(C)C (stereo not drawn)	nt	nt	34	nt	nt	2	nt	nt	nt	nt
CN(C)c1ccc(C(=O)NCC2CCN(C(=O)C(=O)c3cccs3)CC2)cc1	nt	nt	-4	nt	nt	0	nt	nt	nt	nt
COc1cccc(OC)c1C(=O)Nc1nc(-c2ccccc2)cs1	12	38*	-18	-17	97*	8	30*	-9	89*	5
CN(Cc1c(C(=O)N/N=C/c2ccc(O)cc2)nnn1-c1nonc1N)c1ccccc1	3	80*	42	12	95*	11	37*	8	79*	5
